Assay results from different studies.
Compare with care: the assays were run in different laboratories.
Target: LIM domain kinase 1 (LIMK1, Homo sapiens, UniProt P53667)

SMILES | assay | setting | remaining binding
Cc1cnn2ncc(-c3ccnc(N(C)C)n3)c2c1 | binding | 1 µM | 100%
C[C@@H](c1ccc(-n2cnc3c(N)ncnc32)cc1)N1CCc2nn(C)c(Cc3ccccc3)c2C1=O | binding, competition with immobilised ligand | 0.1 µM | 65%
CCC(=O)N[C@H]1CC[C@@H](C(=O)N(C)c2ccc(-c3nc4ccccc4o3)cc2)C1 | cell-free assay, competition with immobilised ligand | 1 µM | 86%
C[C@@H]1CCN(c2nccc(-c3cnn4ncccc34)n2)C1 | binding | 1 µM | 100%
Nc1ncc2c(n1)-c1c([nH]c3ccc(C#CC4CC4)cc13)CCCC2 | binding, competition with immobilised ligand | 1 µM | 96%
O=C(NCCCN1CCOCC1)c1ccc(Nc2ncc(Cl)c(-c3ccc(Cl)s3)n2)cc1 | binding, competition with immobilised ligand | 1 µM | 83%
COCCOc1nc(-c2ccc(Cl)nc2)nc2c1CN(C(=O)c1ncn3ccccc13)CC2 | cell-free assay, competition with immobilised ligand | 0.1 µM | 100%
C=CC(=O)N1CCC(C(=O)NCC(=O)N2CCN(c3nc(-c4cnc(N)nc4C(F)F)nc(N4CCOCC4)n3)CC2)CC1 | binding, competition with immobilised ligand | 1 µM | 100%
O=C(Nc1c[nH]nc1C(=O)NC1CCNCC1)c1cc(F)cc(F)c1 | binding, competition with immobilised ligand | 1 µM | 97%
O=C(c1ccc(Nc2nccc(-c3cc4ccccc4s3)n2)cc1)N1CCC(N2CCCC2)CC1 | binding, competition with immobilised ligand | 1 µM | 20%
O=C(NCc1ncc(C(F)(F)F)cc1Cl)c1ccc2c(c1)C1(CCS(=O)(=O)CC1)[C@@H](C1CC1)N2S(=O)(=O)c1ccc(F)cc1 | cell-free assay, competition with immobilised ligand | 1 µM | 91%
N[C@H]1CCN(c2nccc(-c3cnn4ncccc34)n2)C1 | binding | 1 µM | 81%
COc1cnc(Nc2cccc(S(N)(=O)=O)c2)nc1N1CCN(c2ccccc2)CC1 | binding, competition with immobilised ligand | 1 µM | 100%
CN(C)c1ncc(F)c(-c2cnn3ncccc23)n1 | binding | 1 µM | 89%
Cc1c(NC(=O)c2cc(C(N)=O)nc3cc(F)ccc23)c(C(F)(F)F)nn1Cc1ccc(C#N)cc1 | cell-free assay, competition with immobilised ligand | 1 µM | 78%
COc1ncc2cc3ccccc3nc2c1C#N | cell-free assay, competition with immobilised ligand | 5 µM | 98%
COc1cnc(Nc2cccc(S(N)(=O)=O)c2)nc1N1CCN(c2ccccc2)C(=O)C1 | binding, competition with immobilised ligand | 1 µM | 100%
CCCCN(CCCC)C(=O)CN1C[C@@H](c2cc(OC)c3c(c2)OCO3)[C@H](C(=O)O)[C@H]1CC(C)(C)CCC | cell-free assay, competition with immobilised ligand | 1 µM | 99%
CC1CCCN1c1nccc(-c2cnn3ncccc23)n1 (stereo not drawn) | binding | 1 µM | 100%
CC(=O)N1CCC(c2ccc(C(=O)NC(=N)N)cc2C(F)(F)F)CC1 | cell-free assay, competition with immobilised ligand | 1 µM | 100%
O=C(c1ccc(Nc2ncc(Cl)c(-c3cc4ccccc4s3)n2)cc1)N1CCC(N2CCCC2)CC1 | binding, competition with immobilised ligand | 1 µM | 53%
